An excerpt weighted towards active compounds, which were near 4.6% of everything screened.
OX1R antag-1: antagonists of human orexin 1 receptor (OX1R); O43613; OX1R-expressing cells, FRET antagonist read-out; inhibition, % at 6.6 µM; hit rate 1.8% among 330,000; AID 485270; in the data active = inhibition mostly above about 38%, no sharp cut-off; inactive = mostly below about 40%;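 note: 0% = agonist challenge alone and 100% = reference antagonist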
Target sequence (O43613 whole entry, looked up): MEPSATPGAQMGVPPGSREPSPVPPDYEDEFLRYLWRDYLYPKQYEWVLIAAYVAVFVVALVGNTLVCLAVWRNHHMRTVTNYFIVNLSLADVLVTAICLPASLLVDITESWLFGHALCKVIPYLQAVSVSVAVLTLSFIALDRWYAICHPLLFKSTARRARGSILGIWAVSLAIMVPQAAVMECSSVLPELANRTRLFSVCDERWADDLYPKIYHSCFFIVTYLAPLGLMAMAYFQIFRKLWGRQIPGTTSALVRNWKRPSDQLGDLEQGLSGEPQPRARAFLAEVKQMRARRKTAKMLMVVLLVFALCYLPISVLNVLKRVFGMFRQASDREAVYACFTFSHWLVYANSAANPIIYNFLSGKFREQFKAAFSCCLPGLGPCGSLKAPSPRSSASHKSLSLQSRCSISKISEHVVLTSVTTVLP
CHO parental Ca: signal in parental CHO cells, OX1R antagonist counter-screen. parental CHO-K1, ATP-induced calcium, Fluo-8 fluorescence. inhibition, % at 5.6 µM. hit rate 0.63% among 330,000;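 active = inhibition above that plate's mean sample inhibition plus 3 SD, cut at about 26% in these data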;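 note: 0% = ATP-challenged DMSO wells and 100% = DMSO wells without ATP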
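test system = CHO parental line | reagent = ATP stimulus | measured by = intracellular calcium via Fluo-8 no-wash fluorescent dye | control set = ATP and no-ATP DMSO wells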
TAAR1 ag: agonists of human TAAR1; Q96RJ0; activation, % at 3 µM; CHO RD-HGA16 TAAR1, Fluo-8 calcium fluorescence; vehicle wells 0%, saturating PEA agonist 100%; hit rate 0.99% among 360,000;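 active = activation above the mean activation of all test compounds in the run plus 3 SD, cut at about 38% in these data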
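Assay system: CHO-derived RD-HGA16 cells with stable Gα16 and human TAAR1; timing: 17-24 h seeding, 75 min 37 °C dye, 30 min RT; read-out: % activation from peak over basal fluorescence ratio, DMSO-to-PEA scaled; measured by: kinetic Fluo-8 calcium fluorescence; benchmarks: low control DMSO, high control PEA (EC100); doses: 3 µM single concentration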
OX1R antag-2: antagonists of human orexin 1 receptor | O43613 | CHO/OX1R cells, Fluo-8 calcium fluorescence, orexin A | inhibition, % at 5 µM | hit rate 0.43% among 330,000;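 active = inhibition above its plate's threshold, mean inhibition of all tested compounds on the plate plus 3 SD, cut at about 37% in these data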;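 note: 0% = orexin A challenge wells and 100% = SB-334867-A antagonist wells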
TAAR1 antagonist: antagonists of human TAAR1; inhibition, % at 3 µM; CHO RD-HGA16 TAAR1, Fluo-8 calcium fluorescence, antagonist; hit rate 1.5% among 360,000; Q96RJ0;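 active = inhibition above a per-plate cutoff, the mean inhibition of test compounds on that plate plus 3 SD, cut at about 49% in these data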;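 note: 0% = DMSO plus EC80 beta-PEA response and 100% = DMSO alone without agonist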
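Test system – hTAAR1-expressing CHO RD-HGA16 cells, Gα16-coupled · Reagent – β-PEA at EC80 concentration, post-compound challenge · Compound dosing – 3 µM, single point · Timing – 140 s kinetic read after compound, 140 s after agonist · Detection – Fluo-8 intracellular calcium dye fluorescence, real-time kinetic reads · Control set – DMSO and EC80 PEA controls · Repeats – n of 1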
GPR7 antag: blocks human GPR7 receptor signaling | GPR7-expressing cells, fluorescence antagonist assay | inhibition, % at 4.4 µM | hit rate 1.1% among 290,000; in the data active = inhibition above about 16%, passing the limit was not always enough;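 note: cells stimulated with the agonist NPW; 0% = agonist with vehicle and 100% = vehicle without agonist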
* = called active by the depositor; · = no result shown.

SMILES	OX1R antag-1	CHO parental Ca	TAAR1 ag	OX1R antag-2	TAAR1 antagonist	GPR7 antag
NC(=O)c1ccc(Nc2nc(C(N)COCc3ccccc3)cs2)cc1 (stereo unspecified)	·	·	2	·	0	·
CCc1nc(Nc2ccc(OC)c(OC)c2)c2nnn(Cc3ccccc3Cl)c2n1	25	30*	4	-4	20	-14
CC1(C(=O)Nc2ccc3c(c2)OCCO3)CN(S(C)(=O)=O)CC(=O)N1CC(F)(F)F (stereo unspecified)	·	·	1	·	-3	·
COc1ccc(OC[C@@H](O)CNC(=O)c2cccc3c2C(=O)c2ccc(Cl)cc2S3(=O)=O)cc1	42*	-35	25	-22	35	·
CCOc1ncccc1C(=O)Nc1nnc(C)s1	15	-13	1	1	-8	-5
O=C(NCC1CCCN1S(=O)(=O)c1cccs1)C(=O)Nc1ccccc1F (stereo unspecified)	·	·	2	·	-17	·
CC(C)N1CCC2(CC1)N=C(c1ccc3c(c1)OCO3)CC(c1cc(Cl)ccc1O)N2 (stereo unspecified)	87*	38	18	68*	48	5
CN1C(=O)[C@H]2[C@@H](c3ccc(C(F)(F)F)cc3)N[C@]3(CCCN(Cc4ccco4)C3=O)[C@H]2C1=O	·	·	0	·	-37	·
O=C1N[C@@H](c2ccccc2)COC(=O)[C@H](Cc2ccc(F)cc2)CC/C=C/C[C@@H]1CC(=O)N(CCO)Cc1ccccc1	8	-19	7	4	43	·
COc1cc(/C=C/C(=O)NC(=O)c2ccccc2O)ccc1O	67*	-15	2	-16	-36	-25
CCCCS(=O)(=O)N1CCCc2nc(-c3ccc(Br)cc3)ccc21	·	·	1	·	19	·
COc1ccc(NC(=O)Nc2nc(C(N)Cc3ccc(C(F)(F)F)cc3)cs2)cc1 (stereo unspecified)	·	·	40*	·	50*	·
COc1ccccc1/C=C/C(=O)OCc1nc2ccccc2c(=O)[nH]1	46*	-45	0	2	6	6
Cc1nc(N)[nH]c(=O)c1CCCNc1ccc(CCC2(CCl)OCCO2)cc1	·	·	1	·	-17	·
COC(=O)CSc1ncnc2scc(-c3ccccc3)c12	16	-16	-2	-9	-14	3
NC(CCc1ccccc1)c1csc(Nc2ccc(C(=O)NCCO)cc2)n1 (stereo unspecified)	·	·	2	·	1	·
O=C1/C(=C/c2cccs2)SC(=S)N1CCC(=O)N1CCCCC1CCO (stereo unspecified)	48*	-19	8	17	22	12
COC(=O)c1ccc(N2C(c3cc(OC)cc(OC)c3)=Cc3ccc(-c4ccc(C(N)=O)cc4)cc3C2CC(=O)C2CC2)cc1 (stereo unspecified)	·	·	8	·	0	·
Cc1ccc(C(=O)NCC(=O)OCC(=O)c2cc(C)n(Cc3ccco3)c2C)cc1	17	-20	-2	-18	0	-3
Cc1ccc2nc(/C(C#N)=C\c3ccc(N4CCOCC4)o3)[nH]c2c1	25	-1	43*	-2	21	-16
COc1cc(/C=N/NC(=O)c2ccc(COc3ccccc3Cl)o2)cc(Br)c1O	-7	6	10	-3	44	30*
O=C(Nc1ccc(Cl)cc1)OCc1ccccn1	21	40*	9	20	12	3
COc1ccccc1NC(=O)Nc1nc(CC(=O)N2CCN(c3ccccc3)CC2)cs1	4	-13	14	-31	52*	·
CCn1c(C)nc2cc(C(N)=O)ccc21	8	-8	4	-11	6	-7
CCOc1ccc(NC(=O)COc2ccc(C(=O)NCc3cccnc3)cc2OC)cc1	11	-15	5	-29	-10	·
SMILES	OX1R antag-1	CHO parental Ca	TAAR1 ag	OX1R antag-2	TAAR1 antagonist	GPR7 antag
Cc1ccc(C2=CC(=O)CC(C)(C)C2=O)cc1	·	·	-1	·	-8	·
O=C(N/N=C/c1ccncc1)c1cc2c(ccc3ccccc32)o1	37	0	6	1	21	6
CC1(c2nnnn2-c2ccc3c(c2)OCCO3)CCC(=O)N1Cc1ccc(F)cc1 (stereo unspecified)	·	·	0	·	-14	·
COC(=O)[C@H](Cc1ccccc1)NC(=O)NC(C)CCc1ccccc1 (stereo partly specified)	8	13	45*	23	13	22
Cc1[nH]c2ccccc2c1CCNC(=O)c1ccc2c(c1[N+](=O)[O-])C(=O)c1ccccc1C2=O	71*	-6	-3	-8	12	-7
Cc1ccc([C@H]2C[C@H](O)[C@@H](n3cc(C4CC4)nn3)CN2Cc2cccs2)cc1	·	·	41*	·	41	·
CCNC(=S)N/N=C/c1ccc(OCC(=O)Nc2ccc(OC)cc2)c(OC)c1	6	-3	17	-2	51*	3
CC1(C)CC(=O)C(N=Nc2ccc(OC(F)F)cc2)=C(O)C1	56*	-8	0	-16	-2	-12
COc1ccc(C(C(=O)Nc2c(C)cccc2C)N2CCN(C)CC2)cc1 (stereo unspecified)	·	·	2	·	-10	·
Cc1cnc(-c2nc3ccccc3n2C(C(=O)Nc2c(C)cccc2C)C2CC2)cn1 (stereo unspecified)	·	·	2	·	-1	·
Cc1n[nH]c(=O)c2c(NC(=O)CSc3nc4ccccc4c(=O)n3-c3ccc(OC(F)F)cc3)oc(C)c12	76*	-21	5	-8	1	·
O=C(COC(=O)CN1C(=O)NC2(CCCC2)C1=O)Nc1ccc(C(F)(F)F)cc1[N+](=O)[O-]	41*	-5	10	-18	29	·
O=C1CCCN2N=C(SCC(=O)Nc3cccc(C(F)(F)F)c3)SC2=N1	29	37*	25	-14	2	4
CCOC(=O)N1CCN(c2cc(NCCO)c([N+](=O)[O-])c3nonc23)CC1	20	-4	0	-16	-3	-9
CCCCNC(=S)N1CCN(c2ccc(C(C)=O)cc2)CC1	11	18	3	-4	16	19*
Cn1c(N=Nc2ccccc2)nc2ccccc21	64*	-19	-1	-26	-18	-2
COc1cc(C(=O)NCCNc2nc3c(C)cccc3cc2C#N)cc(OC)c1OC	·	·	2	·	-16	·
C=CCC[C@@H](Cc1ccc(F)cc1)C(=O)OC[C@@H](NC(=O)[C@H](CC=C)CC(=O)N(CCO)Cc1ccccc1)c1ccccc1	34	-2	4	49	61*	·
COc1ccc(NS(=O)(=O)c2cccc(C(=O)N/N=C/c3ccc4c(c3)OCCO4)c2)cc1	10	-8	5	-3	-2	6
C=CCNc1cccc2c1S(=O)(=O)N[C@H](Cc1ccccc1)CO2	·	·	3	·	12	·
COc1cc([N+](=O)[O-])ccc1NC(=O)CCCOc1cccc(C)c1	17	-13	1	-20	106*	25
CC(=O)Nc1cc(-c2cccc(NS(C)(=O)=O)c2)cn2c(-c3ccccc3)cnc12	·	·	6	·	29	·
O=C(CN1C(=O)c2ccc([N+](=O)[O-])cc2C1=O)NC1CCCCCC1	65*	-9	0	-11	-3	·

Screening data deposited in PubChem by The Scripps Research Institute Molecular Screening Center.
